Laboratory results as given in ChEMBL document CHEMBL1128367, “Synthesis of 4"-deoxy motilides: identification of a potent and orally active prokinetic drug candidate” (J Med Chem, 1995).

Key:
Oryctolagus cuniculus = species on record: Oryctolagus cuniculus; experiment: The compound was tested in vitro for prokinetic activity as smooth muscle contractility in isolated rabbit duodenum; type: functional, Muscle tissue
[1] = Activity relative to erythromycin A
[2] = Half life period after oral administration in the dog; type: ADME, organism-based, Canis lupus familiaris; conditions: in vivo
Summary of the method: (§1)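 Groups of fasted male/female beagle dogs received the lactobionate salt as a 2 mg/mL solution, at 0.5 mg/kg iv or 1 mg/kg po. Blood was sampled at set times over 12 h. Parent drug was extracted from alkalized plasma with EtOAc:hexane (1:1) and measured by reverse-phase HPLC (pH 6.9 phosphate mobile phase) with oxidative electrochemical detection. The assay was linear over 0-500 ng/mL, with LOQ ~7 ng/mL.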

[3] = Oral bioavailability in dog; type: ADME, organism-based, Canis lupus familiaris; conditions: in vivo; summary of the method: as §1

Relative activity [1]	half-life [2] [h]	bioavailability [3] [%]	SMILES	pED50 (Oryctolagus cuniculus)
			CC[C@H]1OC(=O)[C@H](C)[C@@H](O[C@H]2C[C@@](C)(OC)[C@@H](O)[C@H](C)O2)[C@H](C)[C@@H](O[C@@H]2O[C@H](C)C[C@H](N(C)C)[C@H]2O)[C@](C)(O)C[C@@H](C)C(=O)[C@H](C)[C@@H](O)[C@]1(C)O [ERYTHROMYCIN]	5.85
5.41			CC[C@H]1OC(=O)[C@H](C)[C@@H](O[C@H]2C[C@@](C)(OC)C[C@H](C)O2)[C@H](C)[C@@H](O[C@@H]2O[C@H](C)C[C@H](N(C)C)[C@H]2O)[C@@]2(C)CC(C)=C(O2)[C@H](C)[C@@H](O)[C@H]1C	11.26
1.3			CC[C@H]1OC(=O)[C@H](C)[C@@H](O[C@H]2C[C@@](C)(OC)[C@@H](O)[C@H](C)O2)[C@H](C)[C@@H](O[C@@H]2O[C@H](C)C[C@H](NC)[C@H]2O)[C@@]2(C)CC(C)=C(O2)[C@H](C)[C@@H](O)[C@]1(C)O	7.1
3.89			CC[C@H]1OC(=O)[C@H](C)[C@@H](O[C@H]2C[C@@](C)(OC)C[C@H](C)O2)[C@H](C)[C@@H](O[C@@H]2O[C@H](C)C[C@H](NC)[C@H]2O)[C@@]2(C)CC(C)=C(O2)[C@H](C)[C@@H](O)[C@]1(C)O	9.74
2.55			CC[C@H]1OC(=O)[C@H](C)[C@@H](O[C@H]2C[C@@](C)(OC)[C@@H](O)[C@H](C)O2)[C@H](C)[C@@H](O[C@@H]2O[C@H](C)C[C@H](N(C)C)[C@H]2O)[C@@]2(C)CC(C)=C(O2)[C@H](C)[C@@H](O)[C@]1(C)O	8.4
2.83			CC[C@H]1OC(=O)[C@H](C)[C@@H](O[C@H]2C[C@@](C)(OC)[C@@H](O)[C@H](C)O2)[C@H](C)[C@@H](O[C@@H]2O[C@H](C)C[C@H](N(C)C)[C@H]2O)[C@@]2(C)CC(C)=C(O2)[C@H](C)[C@@H](O)[C@H]1C	8.68
> 6.15	2	23.8	CC[C@H]1OC(=O)[C@H](C)[C@@H](O[C@H]2C[C@@](C)(OC)C[C@H](C)O2)[C@H](C)[C@@H](O[C@@H]2O[C@H](C)C[C@H](NC)[C@H]2O)[C@@]2(C)CC(C)=C(O2)[C@H](C)[C@@H](O)[C@H]1C	>12
2.56			CC[C@H]1OC(=O)[C@H](C)[C@@H](O[C@H]2C[C@@](C)(OC)C[C@H](C)O2)[C@H](C)[C@@H](O[C@@H]2O[C@H](C)C[C@H](N(C)C)[C@H]2O)[C@@]2(C)CC(C)=C(O2)[C@H](C)[C@@H](O)[C@]1(C)O	8.41
> 6.15	5.5	39	CC[C@H]1OC(=O)[C@H](C)[C@@H](O[C@H]2C[C@@](C)(OC)C[C@H](C)O2)[C@H](C)[C@@H](O[C@@H]2O[C@H](C)C[C@H](N(C)CC)[C@H]2O)[C@@]2(C)CC(C)=C(O2)[C@H](C)[C@@H](O)[C@H]1C [ALEMCINAL]	>12
5.3	2.6	2.7	CC[C@H]1OC(=O)[C@H](C)[C@@H](O[C@H]2C[C@@](C)(OC)C[C@H](C)O2)[C@H](C)[C@@H](O[C@@H]2O[C@H](C)C[C@H](N(C)CC)[C@H]2O)[C@@]2(C)CC(C)=C(O2)[C@H](C)[C@@H](O)[C@]1(C)O	11.15
2.6	2.4	1.4	CC[C@H]1OC(=O)[C@H](C)[C@@H](O[C@H]2C[C@@](C)(OC)[C@@H](O)[C@H](C)O2)[C@H](C)[C@@H](O[C@@H]2O[C@H](C)C[C@H](N(C)CC)[C@H]2O)[C@@]2(C)CC(C)=C(O2)[C@H](C)[C@@H](O)[C@]1(C)O	8.45
